Experimental data reported in ChEMBL document CHEMBL4393701, “Appendix A. dithioloquinolinethiones as new potential multitargeted antibacterial and antifungal agents: Synthesis, biological evaluation and molecular docking studies” (2019).
≈ marks a conversion by molar mass, not a printed value.

Tests used:
Bacillus cereus [1] = test: Antibacterial activity against Bacillus cereus clinical isolate after 24 hrs by iodonitrotetrazolium chloride dye based microdilution assay; assay type: functional
How it was run: (§1)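 Fresh overnight cultures adjusted spectrophotometrically to 1×10^5 CFU/mL, giving 1.0×10^4 CFU per well in tryptic soy broth. Compounds were dissolved in 5% DMSO and tested at 0.001-1.0 mg/ml by serial dilution; 5% DMSO was the negative control. After 24 h at 37 °C, 0.2 mg/mL INT solution was added for 30 min at 37 °C and OD read at 655 nm. MIC is the lowest concentration giving significant growth inhibition versus the positive control. Duplicates, repeated three times.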

Bacillus cereus [2] = test: Bactericidal activity against Bacillus cereus clinical isolate incubated for 24 hrs followed by re-plating on tryptic soy broth; assay type: functional
How it was run: (§2)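 Bacteria were grown in tryptic soy broth, 1.0×10^4 CFU per well, with compounds in 5% DMSO at 0.001-1.0 mg/ml for 24 h at 37 °C. Then 10 µL was subcultured into fresh TSB. MBC is the lowest concentration showing no growth after subculture, taken as 99.5% kill of the original inoculum. Duplicates, repeated three times.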

Micrococcus flavus [3] = test: Antibacterial activity against Micrococcus flavus ATCC 10240 after 24 hrs by iodonitrotetrazolium chloride dye based microdilution method; assay type: functional; settings: ATCC 10240, 24 h; how it was run: as §1
Micrococcus flavus [4] = test: Bactericidal activity against Micrococcus flavus ATCC 10240 incubated for 24 hrs followed by re-plating on tryptic soy broth; assay type: functional; settings: ATCC 10240, 24 h; how it was run: as §2
Staphylococcus aureus [5] = test: Antibacterial activity against Staphylococcus aureus ATCC 6538 after 24 hrs by iodonitrotetrazolium chloride dye based microdilution method; assay type: functional; settings: ATCC 6538, 24 h; how it was run: as §1
Staphylococcus aureus [6] = test: Bactericidal activity against Staphylococcus aureus ATCC 6538 incubated for 24 hrs followed by re-plating on tryptic soy broth; assay type: functional; settings: ATCC 6538, 24 h; how it was run: as §2
Listeria monocytogenes [7] = test: Antibacterial activity against Listeria monocytogenes NCTC 7973 after 24 hrs by iodonitrotetrazolium chloride dye based microdilution method; assay type: functional; settings: NCTC 7973, 24 h; how it was run: as §1
Listeria monocytogenes [8] = test: Bactericidal activity against Listeria monocytogenes NCTC 7973 incubated for 24 hrs followed by re-plating on tryptic soy broth; assay type: functional; settings: NCTC 7973, 24 h; how it was run: as §2
Enterobacter cloacae [9] = test: Antibacterial activity against Enterobacter cloacae clinical isolate after 24 hrs by iodonitrotetrazolium chloride dye based microdilution method; assay type: functional; how it was run: as §1
Enterobacter cloacae [10] = test: Bactericidal activity against Enterobacter cloacae incubated for 24 hrs followed by re-plating on tryptic soy broth; assay type: functional; how it was run: as §2
Pseudomonas aeruginosa [11] = test: Antibacterial activity against Pseudomonas aeruginosa ATCC 27853 after 24 hrs by iodonitrotetrazolium chloride dye based microdilution method; assay type: functional; settings: ATCC 27853, 24 h; how it was run: as §1
Pseudomonas aeruginosa [12] = test: Bactericidal activity against Pseudomonas aeruginosa ATCC 27853 incubated for 24 hrs followed by re-plating on tryptic soy broth; assay type: functional; settings: ATCC 27853, 24 h; how it was run: as §2
Salmonella typhimurium [13] = test: Antibacterial activity against Salmonella typhimurium ATCC 13311 after 24 hrs by iodonitrotetrazolium chloride dye based microdilution method; assay type: functional, Salmonella enterica subsp. enterica serovar Typhimurium; settings: Salmonella enterica, ATCC 13311, 24 h; how it was run: as §1
Salmonella typhimurium [14] = test: Bactericidal activity against Salmonella typhimurium ATCC 13311 incubated for 24 hrs followed by re-plating on tryptic soy broth; assay type: functional, Salmonella enterica subsp. enterica serovar Typhimurium; settings: Salmonella enterica, ATCC 13311, 24 h; how it was run: as §2
Escherichia coli [15] = test: Antibacterial activity against Escherichia coli ATCC 35210 after 24 hrs by iodonitrotetrazolium chloride dye based microdilution method; assay type: functional; settings: ATCC 35210, 24 h; how it was run: as §1
Escherichia coli [16] = test: Bactericidal activity against Escherichia coli ATCC 35210 incubated for 24 hrs followed by re-plating on tryptic soy broth; assay type: functional; settings: ATCC 35210, 24 h; how it was run: as §2
Aspergillus fumigatus [17] = test: Antifungal activity against Aspergillus fumigatus ATCC 1022 after 72 hrs by microdilution technique; assay type: functional; settings: ATCC 1022, 72 h
How it was run: (§3)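 Spores were washed off malt agar with 0.85% saline containing 0.1% Tween 80 and adjusted to about 1.0×10^5 per well. Compounds in 5% DMSO were serially diluted (0.001-1.0 mg/ml) in malt broth with inoculum. Plates were shaken at 160 rpm for 72 h at 28 °C. MIC is the lowest concentration without visible growth under a binocular microscope. Three independent experiments in duplicate.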

Aspergillus fumigatus [18] = test: Fungicidal activity against Aspergillus fumigatus ATCC 1022 incubated for 72 hrs followed by sub-culturing on broth malt medium and measured after 72 hrs; assay type: functional; settings: ATCC 1022, 72 h
How it was run: (§4)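 After 72 h exposure in malt broth, 2 µL from test wells was subcultured into wells holding 100 µL broth and incubated a further 72 h at 28 °C. MFC is the lowest concentration with no visible growth, taken as 99.5% kill of the original inoculum. Three independent experiments in duplicate.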

Aspergillus versicolor [19] = test: Antifungal activity against Aspergillus versicolor ATCC 11730 after 72 hrs by microdilution method; assay type: functional; settings: ATCC 11730, 72 h; how it was run: as §3
Aspergillus versicolor [20] = test: Fungicidal activity against Aspergillus versicolor ATCC 11730 incubated for 72 hrs followed by sub-culturing on broth malt medium and measured after 72 hrs; assay type: functional; settings: ATCC 11730, 72 h; how it was run: as §4
Aspergillus ochraceus [21] = test: Antifungal activity against Aspergillus ochraceus ATCC 12066 after 72 hrs by microdilution technique; assay type: functional; settings: ATCC 12066, 72 h; how it was run: as §3
Aspergillus ochraceus [22] = test: Fungicidal activity against Aspergillus ochraceus ATCC 12066 incubated for 72 hrs followed by sub-culturing on broth malt medium and measured after 72 hrs; assay type: functional; settings: ATCC 12066, 72 h; how it was run: as §4
Aspergillus niger [23] = test: Antifungal activity against Aspergillus niger ATCC 6275 after 72 hrs by microdilution technique; assay type: functional; settings: ATCC 6275, 72 h; how it was run: as §3
Aspergillus niger [24] = test: Fungicidal activity against Aspergillus niger ATCC 6275 incubated for 72 hrs followed by sub-culturing on broth malt medium and measured after 72 hrs; assay type: functional; settings: ATCC 6275, 72 h; how it was run: as §4
Trichoderma viride [25] = test: Antifungal activity against Trichoderma viride IAM 5061 after 72 hrs by microdilution technique; assay type: functional; settings: IAM 5061, 72 h; how it was run: as §3
Trichoderma viride [26] = test: Fungicidal activity against Trichoderma viride IAM 5061 incubated for 72 hrs followed by sub-culturing on broth malt medium and measured after 72 hrs; assay type: functional; settings: IAM 5061, 72 h; how it was run: as §4
Penicillium ochrochloron [27] = test: Antifungal activity against Penicillium ochrochloron ATCC 9112 after 72 hrs by microdilution technique; assay type: functional; settings: ATCC 9112, 72 h; how it was run: as §3
Penicillium ochrochloron [28] = test: Fungicidal activity against Penicillium ochrochloron ATCC 9112 incubated for 72 hrs followed by sub-culturing on broth malt medium and measured after 72 hrs; assay type: functional; settings: ATCC 9112, 72 h; how it was run: as §4
[29] = Antifungal activity against Penicillium funiculosum ATCC 36839 after 72 hrs by microdilution technique; assay type: functional; settings: Talaromyces pinophilus, ATCC 36839, 72 h; how it was run: as §3
[30] = Fungicidal activity against Penicillium funiculosum ATCC 36839 incubated for 72 hrs followed by sub-culturing on broth malt medium and measured after 72 hrs; assay type: functional; settings: Talaromyces pinophilus, ATCC 36839, 72 h; how it was run: as §4
Penicillium cyclopium [31] = test: Antifungal activity against Penicillium verrucosum var. cyclopium food isolate after 72 hrs by microdilution technique; assay type: functional; how it was run: as §3
Penicillium cyclopium [32] = test: Fungicidal activity against Penicillium verrucosum var. cyclopium food isolate incubated for 72 hrs followed by sub-culturing on broth malt medium and measured after 72 hrs; assay type: functional; how it was run: as §4

Compound | MIC (Bacillus cereus [1]) [µM] | MBC (Bacillus cereus [2]) [µM] | MIC (Micrococcus flavus [3]) [µM] | MBC (Micrococcus flavus [4]) [µM] | MIC (Staphylococcus aureus [5]) [µM] | MBC (Staphylococcus aureus [6]) [µM] | MIC (Listeria monocytogenes [7]) [µM] | MBC (Listeria monocytogenes [8]) [µM] | MIC (Enterobacter cloacae [9]) [µM] | MBC (Enterobacter cloacae [10]) [µM] | MIC (Pseudomonas aeruginosa [11]) [µM] | MBC (Pseudomonas aeruginosa [12]) [µM] | MIC (Salmonella typhimurium [13]) [µM] | MBC (Salmonella typhimurium [14]) [µM] | MIC (Escherichia coli [15]) [µM] | MBC (Escherichia coli [16]) [µM] | MIC (Aspergillus fumigatus [17]) [×10⁻² mM] | MFC (Aspergillus fumigatus [18]) [×10⁻² mM] | MIC (Aspergillus versicolor [19]) [×10⁻² mM] | MFC (Aspergillus versicolor [20]) [×10⁻² mM] | further results
Cc1ccc2c(c1)-c1c(ssc1=S)C(C)(C)N2C(=O)CSc1nn(-c2ccccc2)c(=S)s1 | 27.5 (≈ 15 µg/mL) | 55 (≈ 30 µg/mL) | 27.5 (≈ 15 µg/mL) | 55 (≈ 30 µg/mL) | 27.5 (≈ 15 µg/mL) | 55 (≈ 30 µg/mL) | 27.5 (≈ 15 µg/mL) | 55 (≈ 30 µg/mL) | 27.5 (≈ 15 µg/mL) | 55 (≈ 30 µg/mL) | 27.5 (≈ 15 µg/mL) | 55 (≈ 30 µg/mL) | 27.5 (≈ 15 µg/mL) | 55 (≈ 30 µg/mL) | 27.5 (≈ 15 µg/mL) | 55 (≈ 30 µg/mL) | 8.24 | 22 | 22 | 44 | MIC (Aspergillus ochraceus [21]): 1.47 ×10⁻² mM; MFC (Aspergillus ochraceus [22]): 2.75 ×10⁻² mM; MIC (Aspergillus niger [23]): 2.02 ×10⁻² mM; MFC (Aspergillus niger [24]): 5.5 ×10⁻² mM; MIC (Trichoderma viride [25]): 1.1 ×10⁻² mM; MFC (Trichoderma viride [26]): 1.47 ×10⁻² mM; MIC (Penicillium ochrochloron [27]): 2.75 ×10⁻² mM; MFC (Penicillium ochrochloron [28]): 5.5 ×10⁻² mM; MIC [29]: 2.75 ×10⁻² mM; MFC [30]: 5.5 ×10⁻² mM; MIC (Penicillium cyclopium [31]): 22 ×10⁻² mM; MFC (Penicillium cyclopium [32]): 44 ×10⁻² mM
COc1ccc2c(c1)-c1c(ssc1=S)C(C)(C)N2C(=O)CSc1nc2ccccc2s1 | 29.8 (≈ 15 µg/mL) | 59.7 (≈ 30 µg/mL) | 29.8 (≈ 15 µg/mL) | 59.7 (≈ 30 µg/mL) | 29.8 (≈ 15 µg/mL) | 59.7 (≈ 30 µg/mL) | 29.8 (≈ 15 µg/mL) | 59.7 (≈ 30 µg/mL) | 29.8 (≈ 15 µg/mL) | 59.7 (≈ 30 µg/mL) | 29.8 (≈ 15 µg/mL) | 59.7 (≈ 30 µg/mL) | 29.8 (≈ 15 µg/mL) | 59.7 (≈ 30 µg/mL) | 29.8 (≈ 15 µg/mL) | 59.7 (≈ 30 µg/mL) | 1.59 | 2.98 | 1.59 | 2.98 | MIC (Aspergillus ochraceus [21]): 1.59 ×10⁻² mM; MFC (Aspergillus ochraceus [22]): 2.98 ×10⁻² mM; MIC (Aspergillus niger [23]): 1.59 ×10⁻² mM; MFC (Aspergillus niger [24]): 2.98 ×10⁻² mM; MIC (Trichoderma viride [25]): 0.8 ×10⁻² mM; MFC (Trichoderma viride [26]): 1.59 ×10⁻² mM; MIC (Penicillium ochrochloron [27]): 0.4 ×10⁻² mM; MFC (Penicillium ochrochloron [28]): 0.8 ×10⁻² mM; MIC [29]: 1.59 ×10⁻² mM; MFC [30]: 2.98 ×10⁻² mM; MIC (Penicillium cyclopium [31]): 1.59 ×10⁻² mM; MFC (Penicillium cyclopium [32]): 2.98 ×10⁻² mM
COc1cc2c(c([N+](=O)[O-])c1)NC(C)(C)c1ssc(=S)c1-2 | 44.1 (≈ 15 µg/mL) | 88.1 (≈ 30 µg/mL) | 132 (≈ 44.9 µg/mL) | 176 (≈ 59.9 µg/mL) | 88.1 (≈ 30 µg/mL) | 176 (≈ 59.9 µg/mL) | 176 (≈ 59.9 µg/mL) | 352 (≈ 120 µg/mL) | 88.1 (≈ 30 µg/mL) | 176 (≈ 59.9 µg/mL) | 88.1 (≈ 30 µg/mL) | 176 (≈ 60 µg/mL) | 176 (≈ 60 µg/mL) | 352 (≈ 120 µg/mL) | 132 (≈ 45 µg/mL) | 176 (≈ 59.9 µg/mL) | 17.6 | 35.2 | 4.41 | 8.81 | MIC (Aspergillus ochraceus [21]): 2.35 ×10⁻² mM; MFC (Aspergillus ochraceus [22]): 4.41 ×10⁻² mM; MIC (Aspergillus niger [23]): 4.41 ×10⁻² mM; MFC (Aspergillus niger [24]): 8.81 ×10⁻² mM; MIC (Trichoderma viride [25]): 3.23 ×10⁻² mM; MFC (Trichoderma viride [26]): 4.41 ×10⁻² mM; MIC (Penicillium ochrochloron [27]): 4.41 ×10⁻² mM; MFC (Penicillium ochrochloron [28]): 8.81 ×10⁻² mM; MIC [29]: 4.41 ×10⁻² mM; MFC [30]: 8.81 ×10⁻² mM; MIC (Penicillium cyclopium [31]): 6.46 ×10⁻² mM; MFC (Penicillium cyclopium [32]): 17.6 ×10⁻² mM
